The term IC50 denotes the point on the concentration scale where inhibition reaches its midpoint. One may read the CC50 as the concentration at which the toxic effect on the cells reaches its halfway point. The low end stands for greater toxicity to the cells, the high end for lower toxicity to the cells.

We go through ten molecules from publication PMC3458564 (Nucleic Acids Research, 2012).

Counter-ions that a name gives are not always drawn.

For series [1], the target named is T1, HCV NS3h (Hepatitis C virus genotype 1b, UniProt Q9WMX2). Briefly: NS3h molecular beacon-based helicase assay. The series is classed as biochemical. As to conditions: for IC50: n=3.
For series [2], the target named is T1, HCV NS3h. Briefly: biochemical. In kind it is binding. As to conditions: for Cy5-dT15-NS3h Binding % Inhibition (LOPAC screen): LOPAC samples at 100 µM, 100 µM.
Series [3] in a line: Cell Titer-Glo cell viability assay. In kind it is cell-based. As to conditions: human, Huh-7.5 cells. The procedure, abridged: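 Huh-7.5 cells carrying a stable HCV Renilla luciferase replicon, seeded at 10 000 cells/well, attached 4–5 h in DMEM with 10% FBS, glutamine, penicillin/streptomycin and non-essential amino acids. Test compound added in DMSO (0.5% final). Incubated 72 h at 37°C, 5% CO2. Cells washed, lysed by shaking in medium plus CellTiter-Glo, 30 min at 23°C. Luminescence read 1 s, normalized to DMSO-only. Triplicates.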
For orientation: In ATP-based viability assays light output follows the ATP content of the culture.

The next series has as its target E. coli SSB (Escherichia coli, UniProt P0AGE0). Briefly: Escherichia coli SSB FP assay. The series is classed as binding.
The next series addresses T2, NS3h (Hepatitis C virus genotype 1b, UniProt Q9WMX2).
T2 sequence (Q9WMX2 1193-1657 limits assumed): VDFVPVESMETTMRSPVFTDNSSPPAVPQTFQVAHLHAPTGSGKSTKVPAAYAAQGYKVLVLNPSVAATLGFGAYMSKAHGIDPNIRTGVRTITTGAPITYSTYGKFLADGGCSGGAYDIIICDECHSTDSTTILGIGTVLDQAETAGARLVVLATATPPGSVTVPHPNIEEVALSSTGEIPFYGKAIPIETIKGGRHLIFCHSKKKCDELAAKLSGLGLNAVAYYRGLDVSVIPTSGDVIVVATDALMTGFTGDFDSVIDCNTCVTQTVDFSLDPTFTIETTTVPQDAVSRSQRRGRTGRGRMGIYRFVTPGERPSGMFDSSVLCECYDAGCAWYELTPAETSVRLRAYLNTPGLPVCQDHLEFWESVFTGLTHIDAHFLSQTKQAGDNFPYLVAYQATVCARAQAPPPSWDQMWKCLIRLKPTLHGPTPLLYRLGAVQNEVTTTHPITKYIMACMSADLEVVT
Briefly: NS3h ATP hydrolysis. In kind it is biochemical. Conditions: preliminary.

The subject of series [4] is HCV RLuc replicon in Huh7.5 cells. Kind of series: HCV Renilla luciferase subgenomic replicon assay. In kind it is cell-based. Conditions: Hepatitis C virus, Huh7.5, 72 h, read-out: HCV replicon IC50 ± SD. In general terms: A replicon is a self-replicating genome or part of one, used to study replication in cells.
A further series concerns the target SSB (Escherichia coli, UniProt P0AGE0 1-178). Kind of series: fluorescence polarization.
[5] abbreviates: NS3h helicase assays DNA IC50 ± SD, DNA substrate.
The mark [6] stands for this setting: NS3h helicase assays RNA IC50 ± SD, RNA substrate.

Chain of E. coli SSB (P0AGE0 2-178 limits assumed): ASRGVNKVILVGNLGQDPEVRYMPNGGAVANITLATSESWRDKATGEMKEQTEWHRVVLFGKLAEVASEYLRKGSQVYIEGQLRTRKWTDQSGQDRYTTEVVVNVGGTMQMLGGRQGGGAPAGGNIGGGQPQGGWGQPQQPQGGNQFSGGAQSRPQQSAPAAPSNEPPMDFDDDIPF
Chain of SSB (P0AGE0 whole entry): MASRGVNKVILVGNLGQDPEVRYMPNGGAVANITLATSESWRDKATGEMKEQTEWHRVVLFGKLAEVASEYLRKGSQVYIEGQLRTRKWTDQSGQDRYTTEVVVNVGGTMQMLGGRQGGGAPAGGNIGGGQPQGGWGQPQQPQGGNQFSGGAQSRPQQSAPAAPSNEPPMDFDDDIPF

`CCCN(CCCN(C)C)c1cc(/C=C2/Sc3ccccc3N2C)c2ccccc2[n+]1-c1ccccc1` [SYBR green I]: the “effect on MBHA” value on HCV NS3h [1] is on record as “inhibit”.

Regarding `CN1CCN(c2ccc3[nH]c(-c4ccc5[nH]c(-c6ccc(O)cc6)nc5c4)nc3c2)CC1` [H33258], the “effect on FP-based NS3h binding assay” value on HCV NS3h [2] is listed as “increased polarization”.

Take `O=C(O)C1=CC(=C(c2ccc(O)c(C(=O)O)c2)c2ccc(O)c(C(=O)O)c2)C=CC1=O` [ATA, aurintricarboxylic acid]: the IC50 against HCV NS3h [1] (setting [5]) came out at 0.6 ± 0.1 µM; on HCV NS3h [1] (setting [6]), 0.8 ± 0.2 µM; on E. coli SSB it was 1 ± 0.1 µM; against HCV NS3h [2] it was 1.4 ± 0.1 µM; in series [4], 98 ± 30 µM. Moreover, the CC50 at 72 h in series [3] was greater than 100 µM. Also, on HCV NS3h [2], the “Cy5-dT15-NS3h Binding % Inhibition (LOPAC screen)” value was “more than 60%”. The “ability of NS3h to cleave ATP in the absence of DNA or RNA” value at NS3h was “inhibits”.

As to `Nc1ccc2cc3ccc(N)cc3nc2c1` [proflavin], at HCV NS3h [1], the “effect on MBHA” value is listed as “inhibit”.

Consider `Nc1ncnc2c1ncn2[C@@H]1O[C@H](COP(=O)(O)CP(=O)(O)OP(=O)([O-])[O-])[C@H](O)C1O.[Li+].[Li+]` (stereo partly drawn) [α,β-methylene ATP, alpha,beta-Methylene adenosine 5'-triphosphate dilithium], for which the “effect on FP-based NS3h binding assay” value on HCV NS3h [2] is recorded as “did not inhibit”.

Turning to `Cn1cc(NC(=O)c2cc(NC(=O)CN=C(N)N)cn2C)cc1C(=O)NCCC(=N)N` [netropsin], at HCV NS3h [1], the “effect on MBHA” value is given as “inhibit”.

As for `CN1/C(=C/C=C/c2cc[n+](CCC[N+](C)(C)C)c3ccccc23)Sc2ccccc21.[I-].[I-]` [TO-PRO3], at HCV NS3h [2], the “effect on FP-based NS3h binding assay” value is “increased polarization”.

On to `CC(=O)NCC(=O)O.CC(=O)NCC(=O)O.N=C(N)c1ccc(N=NNc2ccc(C(=N)N)cc2)cc1` [berenil], for which, on HCV NS3h [1], the “effect on MBHA” value is on record as “inhibit”.

For `Cc1ccc(C(=O)Nc2ccc(S(=O)(=O)O)c3cc(S(=O)(=O)O)cc(S(=O)(=O)O)c23)cc1NC(=O)c1cccc(NC(=O)Nc2cccc(C(=O)Nc3cc(C(=O)Nc4ccc(S(=O)(=O)O)c5cc(S(=O)(=O)O)cc(S(=O)(=O)O)c45)ccc3C)c2)c1` [Suramin, suramin sodium salt], the IC50 against HCV NS3h [1] (setting [5]) was 3.7 ± 0.7 µM; against HCV NS3h [1] (setting [6]), 8.9 ± 2 µM; against E. coli SSB it was 0.3 µM; on HCV NS3h [2], 3.6 ± 0.3 µM; in series [4], 38 ± 9.3 µM. In addition, the CC50 at 72 h in series [3] was greater than 50 µM. For the same molecule, the “Cy5-dT15-NS3h Binding % Inhibition (LOPAC screen)” value on HCV NS3h [2] was “more than 60%”.

B1: Cy5-dT15 (ssDNA)
DNA: TTTTTTTTTTTTTTT
As for B1, the “apparent K (half saturation)” value with SSB was 9.6 ± 2 nM.
